Measurements from ChEMBL document CHEMBL1134785, “Synthesis and biological evaluation of prostaglandin-F alkylphosphinic acid derivatives as bone anabolic agents for the treatment of osteoporosis” (J Med Chem, 2001).

How the values were obtained:
[1] = molecular target: T1, Prostaglandin F2-alpha receptor (Homo sapiens, UniProt P43088); assay: In vitro binding at FP human prostaglandin receptor using [3H]PGF-2 alpha as radioligand
In short: (§1)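 COS-7 cells transiently transfected with hFP plasmid and harvested 48 h later. Membranes from nitrogen cavitation and 100000g spin, taken up at 1 mg protein/mL in TME buffer pH 6.0. Each well held 100 μg membrane, 5 nM [3H]PGF2α and competitor, n=3, 1 h at 23 °C. Bound label collected by GF/B filtration, washed in TME, scintillation counted.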

[2] = Dissociation constant was determined; format: physicochemical
[3] = molecular target: Prostaglandin E2 receptor EP2 subtype (Homo sapiens, UniProt P43116); assay: In vitro binding at EP2 human prostaglandin receptor using [3H]PGE-2 as radioligand
In short: (§2)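 Receptors stably expressed in CHO cells, collected 4-5 days after seeding. Membranes made by lysis (Tris, EDTA, protease inhibitors) and 100000g pellet, then resuspended at 1 mg protein/mL in TME. Radioligands at 5 nM: [3H]PGE2 for EP2/EP3/EP4, [3H]Iloprost for IP, [3H]SQ-29548 for TP. Competition binding with filtration and counting.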

[4] = molecular target: Prostaglandin E2 receptor EP4 subtype (Homo sapiens, UniProt P35408); assay: In vitro binding at EP4 human prostaglandin receptor using [3H]PGE-2 as radioligand; in short: as §2
[5] = molecular target: T2, Prostaglandin E2 receptor EP1 subtype (Homo sapiens, UniProt P34995); assay: In vitro binding at EP1 human prostaglandin receptor using [3H]PGE-2 as radioligand
T2 sequence (P34995 whole entry): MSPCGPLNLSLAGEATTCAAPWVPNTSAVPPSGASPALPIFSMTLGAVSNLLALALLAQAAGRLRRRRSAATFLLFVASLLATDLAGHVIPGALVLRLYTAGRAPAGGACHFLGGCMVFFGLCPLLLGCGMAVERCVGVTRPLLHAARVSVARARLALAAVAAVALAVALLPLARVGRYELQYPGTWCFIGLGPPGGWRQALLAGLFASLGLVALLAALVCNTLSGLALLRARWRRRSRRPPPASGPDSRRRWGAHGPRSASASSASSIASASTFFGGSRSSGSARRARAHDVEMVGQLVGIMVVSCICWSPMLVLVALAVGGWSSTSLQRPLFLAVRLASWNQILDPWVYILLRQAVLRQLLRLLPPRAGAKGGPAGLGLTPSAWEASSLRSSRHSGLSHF
In short: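 hEP1 transiently expressed in COS-7 cells by the hFP transfection and membrane protocol, with membranes in TME buffer pH 6.0. Competition binding used 5 nM [3H]PGE2, 1 h at 23 °C, filtration and scintillation counting.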

Thromboxane A2 receptor [6] = molecular target: T3, Thromboxane A2 receptor (Homo sapiens, UniProt P21731); assay: In vitro binding at TP human prostaglandin receptor using [3H]SQ-29,548 as radioligand; in short: as §2
T3 sequence (P21731 whole entry): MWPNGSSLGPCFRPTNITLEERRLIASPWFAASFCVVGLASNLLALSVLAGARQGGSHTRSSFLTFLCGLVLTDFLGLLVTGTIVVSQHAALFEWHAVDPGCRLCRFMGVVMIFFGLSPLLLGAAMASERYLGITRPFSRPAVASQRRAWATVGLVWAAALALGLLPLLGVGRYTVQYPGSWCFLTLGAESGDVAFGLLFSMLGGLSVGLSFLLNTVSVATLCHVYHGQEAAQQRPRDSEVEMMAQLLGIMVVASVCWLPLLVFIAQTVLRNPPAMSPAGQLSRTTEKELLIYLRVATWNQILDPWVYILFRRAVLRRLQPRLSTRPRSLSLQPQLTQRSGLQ

[7] = molecular target: T4, Prostaglandin D2 receptor (Homo sapiens, UniProt Q13258); assay: In vitro binding at DP human prostaglandin receptor using [3H]- PGD-2 as radioligand
T4 sequence (Q13258 whole entry): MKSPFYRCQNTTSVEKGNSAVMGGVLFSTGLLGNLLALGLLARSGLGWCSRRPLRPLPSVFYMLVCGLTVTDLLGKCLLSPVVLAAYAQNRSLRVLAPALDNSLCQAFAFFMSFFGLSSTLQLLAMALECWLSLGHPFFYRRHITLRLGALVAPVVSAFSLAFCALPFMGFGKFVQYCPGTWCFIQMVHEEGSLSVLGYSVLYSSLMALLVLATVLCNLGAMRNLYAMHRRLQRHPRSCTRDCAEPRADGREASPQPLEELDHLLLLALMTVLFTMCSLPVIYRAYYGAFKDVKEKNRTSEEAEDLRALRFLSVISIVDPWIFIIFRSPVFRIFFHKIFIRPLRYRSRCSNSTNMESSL
In short: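 hDP stably expressed in HEK-293 cells, collected 4-5 days after seeding. Membranes made by lysis and 100000g spin, then taken up at 1 mg protein/mL in TME buffer at pH 7.4. Competition binding used 5 nM [3H]PGD2, read by filtration and scintillation counting.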

[8] = molecular target: T5, Prostaglandin E2 receptor EP3 subtype (Homo sapiens, UniProt P43115); assay: In vitro binding at EP3 human prostaglandin receptor using [3H]PGE-2 as radioligand; in short: as §2
T5 sequence (P43115 whole entry): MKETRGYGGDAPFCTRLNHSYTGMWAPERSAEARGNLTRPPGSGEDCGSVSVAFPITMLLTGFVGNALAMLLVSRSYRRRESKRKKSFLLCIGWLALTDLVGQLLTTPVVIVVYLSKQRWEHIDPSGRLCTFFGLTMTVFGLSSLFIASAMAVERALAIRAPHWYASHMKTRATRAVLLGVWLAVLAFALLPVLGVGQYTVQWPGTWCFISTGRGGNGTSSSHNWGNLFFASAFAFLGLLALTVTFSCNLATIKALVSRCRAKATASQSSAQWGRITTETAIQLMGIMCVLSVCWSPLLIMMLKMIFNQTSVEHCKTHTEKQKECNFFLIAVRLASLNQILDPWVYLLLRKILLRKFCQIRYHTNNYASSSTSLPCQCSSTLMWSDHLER

Prostacyclin receptor = Prostacyclin receptor (Homo sapiens, UniProt P43119); assay: In vitro binding at prostanoid IP receptor using [3H]iloprost as radioligand; in short: as §2
[9] = molecular target: T5, Prostaglandin E2 receptor EP3 subtype; assay: Functional activity in RAT-1 cells, transiently transfected with human prostaglandin EP3 receptor; format: cell-based
In short: (§3)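 RAT-1 cells transiently transfected with the human receptor, carrying a stably transfected, constitutively expressed β-galactosidase reporter gene. EC50 read after timed hydrolysis of a galactosidase pseudosubstrate.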

[10] = molecular target: T2, Prostaglandin E2 receptor EP1 subtype; assay: Functional activity in RAT-1 cells, transiently transfected with human prostaglandin EP1 receptor; format: cell-based; in short: as §3
Thromboxane A2 receptor [11] = molecular target: T3, Thromboxane A2 receptor; assay: Functional activity in RAT-1 cells, transiently transfected with human prostaglandin TP receptor; format: cell-based; in short: as §3
[12] = molecular target: T1, Prostaglandin F2-alpha receptor; assay: In vitro binding at FP human prostaglandin receptor using [3H]- PGF-2 alpha as radioligand; in short: as §1
Rattus norvegicus [13] = assay: Mineral apposition measured Histomorphometrically after a dose of 3 ug/kg in proximal tibial metaphysis
Rattus norvegicus [14] = assay: Mineral surface/bone surface measured Histomorphometrically after a dose of 250 ug/kg in proximal tibial metaphysis; format: functional
Rattus norvegicus [15] = assay: Marrow area measured Histomorphometrically after a dose of 250 ug/kg in Tibial Diaphysis; format: functional
Rattus norvegicus [16] = assay: Bone Formation rate/bone measured Histomorphometrically after a dose of 250 ug/kg in proximal tibial metaphysis; format: functional
Rattus norvegicus [17] = assay: Endosteal eroded surface measured Histomorphometrically after a dose of 250 ug/kg in Tibial Diaphysis; format: functional
Rattus norvegicus [18] = assay: Bone Volume /Tissue Volume (%)measured using micro Computed Tomography(CT) after a dose of 250 ug/kg in Vertebral Bone; format: functional
Rattus norvegicus [19] = assay: Tissue area measured Histomorphometrically after a dose of 250 ug/kg in Tibial Diaphysis; format: functional
Rattus norvegicus [20] = assay: Mineral apposition measured Histomorphometrically after a dose of 250 ug/kg in proximal tibial metaphysis; format: functional
Rattus norvegicus [21] = assay: Endosteal mineralizing surface measured Histomorphometrically after a does of 250 ug/kg in Tibial Diaphysis; format: functional
Rattus norvegicus [22] = assay: Derived trabecular thickness measured using micro Computed Tomography(CT) after a dose of 250 ug/kg in Vertebral Bone; format: functional, Trabecula
Rattus norvegicus [23] = assay: Derived trabecular no measured using micro Computed Tomography(CT) after a dose of 6000 ug/kg in Vertebral Bone; format: functional, Trabecula
In short: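 Micro-CT of the fifth lumbar vertebra, measuring cancellous bone volume and architecture. Rats were 6 months old, OVX 60 days before treatment, then dosed daily for 60 days. Test-agent doses were 10–3000 µg/kg, given as a once-daily subcutaneous injection; 6 mg/kg/day was given to the positive-control group. Groups were compared with vehicle by ANOVA plus LSD test.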

Rattus norvegicus [24] = assay: Connectivity density measured using micro Computed Tomography(CT) after a dose of 250 ug/kg in Vertebral Bone; format: functional
Rattus norvegicus [25] = assay: Periosteal mineralizing surface measured Histomorphometrically after a does of 250 ug/kg in Tibial Diaphysis; format: functional
Rattus norvegicus [26] = assay: Directly measured thickness measured using micro Computed Tomography(CT) after a dose of 250 ug/kg in Vertebral Bone; format: functional
Rattus norvegicus [27] = assay: Bone Volume /Tissue Volume (%)measured Histomorphometrically after a dose of 250 ug/kg in proximal tibial metaphysis; format: functional
Rattus norvegicus [28] = assay: Mineralizing apposition measured Histomorphometrically after a dose of 250 ug/kg in Tibial Diaphysis; format: functional
Rattus norvegicus [29] = assay: Trabecular thickness measured Histomorphometrically after a dose of 250 ug/kg in proximal tibial metaphysis; format: functional, Trabecula
Rattus norvegicus [30] = assay: Bone Formation rate/tissue vol measured Histomorphometrically after a does of 250 ug/kg in proximal tibial metaphysis; format: functional
Rattus norvegicus [31] = assay: Trabecular no measured Histomorphometrically after a dose of 250 ug/kg in proximal tibial metaphysis; format: functional, Trabecula

T1 sequence (P43088 whole entry): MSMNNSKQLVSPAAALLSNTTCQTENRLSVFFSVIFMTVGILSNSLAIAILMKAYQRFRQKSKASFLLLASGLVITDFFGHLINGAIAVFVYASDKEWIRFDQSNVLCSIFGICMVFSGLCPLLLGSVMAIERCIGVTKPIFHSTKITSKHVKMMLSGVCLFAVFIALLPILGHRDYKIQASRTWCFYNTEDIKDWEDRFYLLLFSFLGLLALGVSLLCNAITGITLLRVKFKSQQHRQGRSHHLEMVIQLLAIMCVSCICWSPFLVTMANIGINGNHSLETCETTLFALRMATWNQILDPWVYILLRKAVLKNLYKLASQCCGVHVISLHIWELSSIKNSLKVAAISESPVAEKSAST
Prostaglandin E2 receptor EP2 subtype, sequence (P43116 whole entry): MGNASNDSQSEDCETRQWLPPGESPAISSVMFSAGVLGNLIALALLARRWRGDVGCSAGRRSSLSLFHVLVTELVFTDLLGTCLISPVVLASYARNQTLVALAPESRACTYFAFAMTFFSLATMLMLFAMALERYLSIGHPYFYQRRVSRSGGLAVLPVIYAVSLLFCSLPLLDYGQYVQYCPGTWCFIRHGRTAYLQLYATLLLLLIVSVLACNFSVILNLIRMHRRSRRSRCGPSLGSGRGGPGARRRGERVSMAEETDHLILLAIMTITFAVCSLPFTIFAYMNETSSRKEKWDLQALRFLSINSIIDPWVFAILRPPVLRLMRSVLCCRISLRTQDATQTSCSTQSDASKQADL
Prostacyclin receptor, sequence (P43119 whole entry): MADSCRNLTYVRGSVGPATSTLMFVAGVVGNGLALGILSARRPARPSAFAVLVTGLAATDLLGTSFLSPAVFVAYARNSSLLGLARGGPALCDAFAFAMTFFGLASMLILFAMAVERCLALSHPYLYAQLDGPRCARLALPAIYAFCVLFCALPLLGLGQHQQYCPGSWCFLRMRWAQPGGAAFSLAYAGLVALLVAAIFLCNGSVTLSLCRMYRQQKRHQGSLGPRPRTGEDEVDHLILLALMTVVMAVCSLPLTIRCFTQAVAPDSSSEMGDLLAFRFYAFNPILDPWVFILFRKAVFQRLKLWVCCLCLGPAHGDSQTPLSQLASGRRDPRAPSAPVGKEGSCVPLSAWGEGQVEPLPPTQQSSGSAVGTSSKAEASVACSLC
Prostaglandin E2 receptor EP4 subtype, sequence (P35408 whole entry): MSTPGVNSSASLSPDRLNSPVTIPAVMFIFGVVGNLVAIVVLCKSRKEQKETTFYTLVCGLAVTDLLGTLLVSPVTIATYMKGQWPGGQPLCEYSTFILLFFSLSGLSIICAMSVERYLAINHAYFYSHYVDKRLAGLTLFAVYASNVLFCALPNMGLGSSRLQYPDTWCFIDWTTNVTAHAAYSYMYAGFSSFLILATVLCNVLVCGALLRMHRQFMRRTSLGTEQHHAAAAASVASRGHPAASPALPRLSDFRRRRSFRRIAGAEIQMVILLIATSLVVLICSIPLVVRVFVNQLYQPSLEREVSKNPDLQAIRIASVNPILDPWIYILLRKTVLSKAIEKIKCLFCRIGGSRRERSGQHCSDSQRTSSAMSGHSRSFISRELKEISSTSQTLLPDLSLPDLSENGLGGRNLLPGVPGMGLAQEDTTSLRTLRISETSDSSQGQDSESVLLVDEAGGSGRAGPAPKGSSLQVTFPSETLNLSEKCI

## CCCCC[C@H](O)/C=C/[C@@H]1[C@@H](C/C=C\CCCP(=O)(O)CCCC)[C@@H](O)C[C@H]1O
[1]
  IC50: 6700 nM
[2]
  pKa: 3.36

## CCCCC[C@H](O)/C=C/[C@@H]1[C@@H](C/C=C\CCCP(=O)(O)CC)[C@@H](O)C[C@H]1O
[1]
  IC50: 4100 nM
[2]
  pKa: 3.24

## CCCCC[C@H](O)/C=C/[C@@H]1[C@@H](C/C=C\CCC[PH](=O)O)[C@@H](O)C[C@H]1O
[3]
  IC50: > 10000 nM
[4]
  IC50: > 10000 nM
[5]
  IC50: > 10000 nM
Thromboxane A2 receptor [6]
  IC50: > 10000 nM
[7]
  IC50: > 10000 nM
[8]
  IC50: > 10000 nM
[1]
  IC50: 114 nM
Prostacyclin receptor
  IC50: > 10000 nM
[2]
  pKa: 3.39

## O=C(O)CCC/C=C\C[C@@H]1[C@@H](/C=C/[C@@H](O)COc2ccccc2)[C@H](O)C[C@@H]1O
[9]
  EC50: 186 nM
[10]
  EC50: 38 nM
Thromboxane A2 receptor [11]
  EC50: 510 nM
[1]
  IC50: 2 nM
[2]
  pKa: 4.77

## CCCCC[C@H](O)/C=C/[C@@H]1[C@@H](C/C=C\CCCP(=O)(O)OCC)[C@@H](O)C[C@H]1O
[12]
  IC50: > 10000 nM
[2]
  pKa: 2.36

## CCCCC[C@H](O)/C=C/[C@@H]1[C@@H](C/C=C\CCCP(=O)(O)O)[C@@H](O)C[C@H]1O
[12]
  IC50: 1000 nM
[2]
  pKa: 2.38

## CCCCC[C@H](O)/C=C/[C@@H]1[C@@H](C/C=C\CCCP(C)(=O)O)[C@@H](O)C[C@H]1O
[1]
  IC50: 311 nM
[2]
  pKa: 3.1

## NCCCC(O)(P(=O)(O)O)P(=O)(O)O [ALENDRONIC ACID]
Rattus norvegicus [13]
  Mineral apposition rate: 0.63 µm/day

## O=C(O)CCC/C=C\CC1C(O)CC(O)C1/C=C/C(O)COc1cccc(Cl)c1 (centres undefined) [CLOPROSTENOL]
Rattus norvegicus [14]
  Activity: 22.99%
Rattus norvegicus [15]
  Marrow area: 0.7 mm
Rattus norvegicus [16]
  Activity: 286.86%
Rattus norvegicus [17]
  Endosteal eroded surface: 2.22%
Rattus norvegicus [18]
  Activity: 42.04%
Rattus norvegicus [19]
  Tissue area: 4.78 mm
Rattus norvegicus [20]
  Mineral apposition rate: 1.09 µm/day
Rattus norvegicus [21]
  Endosteal mineralizing surface: 55.18%
Rattus norvegicus [22]
  Derived trabecular thickness: 85.8 µm
Rattus norvegicus [23]
  Derived trabecular number: 4.6 mM⁻¹
Rattus norvegicus [24]
  Connectivity density: 61.13 mm**-3
Rattus norvegicus [25]
  Periosteal mineralizing surface: 9.91%
Rattus norvegicus [26]
  Directly measured thickness: 138 µm
Rattus norvegicus [27]
  Activity: 9.5%
Rattus norvegicus [28]
  Mineralizing apposition rate: 1.6 µm/day
Rattus norvegicus [29]
  Trabecular thickness: 53.9
Rattus norvegicus [30]
  Activity: 26.44%
Rattus norvegicus [31]
  Trabecular no.: 1.77

## CCCCC[C@H](O)/C=C/[C@@H]1[C@@H](C/C=C\CCCC(=O)O)[C@@H](O)C[C@H]1O [DINOPROST]
[3]
  IC50: > 10000 nM
[5]
  IC50: 220 nM
Thromboxane A2 receptor [6]
  IC50: > 10000 nM
[8]
  IC50: 110 nM
Prostacyclin receptor
  IC50: > 10000 nM
[2]
  pKa: 4.77
